Measured values as given in ChEMBL document CHEMBL3351994, “Synthesis and biological evaluation of novel millepachine derivatives as a new class of tubulin polymerization inhibitors” (J Med Chem, 2014).

Experiments:
HepG2 [1] = test: Antiproliferative activity against human HepG2 cells assessed as inhibition of cell proliferation after 48 hrs by MTT assay; assay type: functional, cell-based; conditions: hepg2
Procedure, shortened: (§1)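 Cells grown at 37 °C in humidified 5% CO2. K562, C26 and HCT lines in RPMI-1640; other lines in DMEM; both media with 10% FBS, penicillin and streptomycin. 1000 cells/well seeded, incubated overnight, then compound at various doses for 48 h. MTT added for 4 h, formazan dissolved in DMSO, absorbance read at 590 nm. IC50 from dose–response curves, mean ± SEM of at least three independent experiments.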

[2] = Antiproliferative activity against mouse C26 cells assessed as inhibition of cell proliferation after 48 hrs by MTT assay; assay type: functional, cell-based; conditions: C26, 48 h; procedure, shortened: as §1
[3] = Antiproliferative activity against human HCT116 cells assessed as inhibition of cell proliferation after 48 hrs by MTT assay; assay type: functional, cell-based; conditions: HCT-116, 48 h
[4] = Antiproliferative activity against human HCT15 cells assessed as inhibition of cell proliferation after 48 hrs by MTT assay; assay type: functional, cell-based; conditions: HCT-15, 48 h; procedure, shortened: as §1
NCI-H358 = test: Antiproliferative activity against human NCI-H358 cells assessed as inhibition of cell proliferation after 48 hrs by MTT assay; assay type: functional, cell-based; conditions: NCI-H358, 48 h; procedure, shortened: as §1
MCF7 [5] = test: Antiproliferative activity against human MCF7 cells assessed as inhibition of cell proliferation after 48 hrs by MTT assay; assay type: functional, cell-based; conditions: MCF7, 48 h; procedure, shortened: as §1
[6] = Antiproliferative activity against human ES2 cells assessed as inhibition of cell proliferation after 48 hrs by MTT assay; assay type: functional, cell-based; conditions: ES-2, 48 h
[7] = Antiproliferative activity against human A2780S cells assessed as inhibition of cell proliferation after 48 hrs by MTT assay; assay type: functional, cell-based; conditions: A2780, 48 h
Procedure, shortened: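 Cells grown in DMEM with 10% FBS, penicillin/streptomycin at 37 °C, 5% CO2. 1000 cells/well seeded, incubated overnight, then exposed to various doses for 48 h. MTT added for 4 h, formazan dissolved in DMSO, absorbance read at 590 nm. IC50 = concentration inhibiting proliferation by 50%, mean ± SEM of dose–response curves from at least three independent experiments.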

U-251 = test: Antiproliferative activity against human U251 cells assessed as inhibition of cell proliferation after 48 hrs by MTT assay; assay type: functional, cell-based; conditions: U-251, 48 h; procedure, shortened: as §1
[8] = Antiproliferative activity against taxol resistant human […] cells assessed as inhibition of cell proliferation after 48 hrs by MTT assay; assay type: functional, cell-based; conditions: A2780, 48 h; procedure, shortened: as §1
[9] = Antiproliferative activity against human HCT8 cells assessed as inhibition of cell proliferation after 48 hrs by MTT assay; assay type: functional, cell-based; conditions: HCT-8, 48 h; procedure, shortened: as §1
A2780 = test: Resistance index, ratio of IC50 for taxol resistant human […] cells to IC50 for parental human […] cells; assay type: functional
A2780cisR = test: Resistance index, ratio of IC50 for cisplatin resistant human […] cells to IC50 for parental human […] cells; assay type: functional
MCF7 [10] = test: Resistance index, ratio of IC50 for adriamycin resistant human MCF7 cells to IC50 for parental human MCF7 cells; assay type: functional
HCT-8 = test: Resistance index, ratio of IC50 for taxol resistant human HCT8 cells to IC50 for parental human HCT8 cells; assay type: functional
HepG2 [11] = test: Induction of cell cycle arrest in human HepG2 cells assessed as accumulation at S phase phase at 50 nM after 24 hrs by propidium iodide staining based flow cytometry (reference value: 30.6%); assay type: functional
HepG2 [12] = test: Induction of cell cycle arrest in human HepG2 cells assessed as accumulation at G2/M phase phase at 50 nM after 24 hrs by propidium iodide staining based flow cytometry (reference value: 11.2%); assay type: functional
HepG2 [13] = test: Induction of cell cycle arrest in human HepG2 cells assessed as accumulation at G2/M phase phase at 100 nM after 24 hrs by propidium iodide staining based flow cytometry (reference value: 11.2%); assay type: functional
HepG2 [14] = test: Induction of cell cycle arrest in human HepG2 cells assessed as accumulation at G0/G1 phase at 200 nM after 24 hrs by propidium iodide staining based flow cytometry (reference value: 58.2%); assay type: functional
HepG2 [15] = test: Induction of apoptosis in human HepG2 cells assessed as viable cells at 50 nM after 24 hrs by annexin-V-FITC and propidium iodide staining based flow cytometry (reference value: 93.2%); assay type: functional; conditions: HepG2, 24 h, read-out: Activity
HepG2 [16] = test: Induction of apoptosis in human HepG2 cells assessed as early apoptotic cells at 50 nM after 24 hrs by annexin-V-FITC and propidium iodide staining based flow cytometry (reference value: 3.63%); assay type: functional
Procedure, shortened: (§2)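 HepG2 cells treated with 50, 100 or 200 nM compound or DMSO vehicle for 24 or 48 h at 37 °C. Labeled with annexin-V-FITC and PI and analyzed by flow cytometry. Cells classified as early apoptotic (annexin-V+/PI−), late apoptotic (annexin-V+/PI+) or necrotic (annexin-V−/PI+).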

HepG2 [17] = test: Induction of apoptosis in human HepG2 cells assessed as late apoptotic cells at 50 nM after 24 hrs by annexin-V-FITC and propidium iodide staining based flow cytometry (reference value: 1.03%); assay type: functional; procedure, shortened: as §2
HepG2 [18] = test: Induction of apoptosis in human HepG2 cells assessed as early apoptotic cells at 100 nM after 24 hrs by annexin-V-FITC and propidium iodide staining based flow cytometry (reference value: 3.63%); assay type: functional; procedure, shortened: as §2
HepG2 [19] = test: Induction of apoptosis in human HepG2 cells assessed as viable cells at 200 nM after 24 hrs by annexin-V-FITC and propidium iodide staining based flow cytometry (reference value: 93.2%); assay type: functional; conditions: HepG2, 24 h, read-out: Activity
HepG2 [20] = test: Induction of apoptosis in human HepG2 cells assessed as early apoptotic cells at 200 nM after 24 hrs by annexin-V-FITC and propidium iodide staining based flow cytometry (reference value: 3.63%); assay type: functional; procedure, shortened: as §2
HepG2 [21] = test: Induction of apoptosis in human HepG2 cells assessed as late apoptotic cells at 200 nM after 24 hrs by annexin-V-FITC and propidium iodide staining based flow cytometry (reference value: 1.03%); assay type: functional; procedure, shortened: as §2
HepG2 [22] = test: Induction of apoptosis in human HepG2 cells assessed as viable cells at 50 nM after 48 hrs by annexin-V-FITC and propidium iodide staining based flow cytometry (reference value: 93.2%); assay type: functional; conditions: HepG2, 48 h, read-out: Activity
HepG2 [23] = test: Induction of apoptosis in human HepG2 cells assessed as viable cells at 100 nM after 48 hrs by annexin-V-FITC and propidium iodide staining based flow cytometry (reference value: 93.2%); assay type: functional; conditions: HepG2, 48 h, read-out: Activity
HepG2 [24] = test: Induction of apoptosis in human HepG2 cells assessed as early apoptotic cells at 100 nM after 48 hrs by annexin-V-FITC and propidium iodide staining based flow cytometry (reference value: 3.63%); assay type: functional; procedure, shortened: as §2
Rattus norvegicus = test: AUC in rat at 9 mg/kg, po; assay type: ADME, organism-based, Plasma; parameters: dose 9 mg/kg, route oral; conditions: in vivo
Procedure, shortened: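 Rat pharmacokinetics; oral and intravenous dosing, with group sizes of 5, 5 and 4 rats. Parameters derived: systemic clearance, volume of distribution, area under the plasma concentration–time curve, maximum plasma concentration and percent oral bioavailability.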

HUVEC = test: Cytotoxicity in HUVECs after 48 hrs by MTT assay; assay type: cell-based; conditions: Homo sapiens
Procedure, shortened: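 HUVEC proliferation measured by MTT after 48 h exposure. IC50 derived from the dose–response.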

COc1ccc(/C=C/C(=O)c2ccc(OC)c3c2OC(C)(C)C=C3)cc1N
IC50 (HepG2 [1]): 8 nM | IC50 [2]: 26 nM | IC50 [3]: 21 nM | IC50 [4]: 19 nM | IC50 (NCI-H358): 12 nM | IC50 (MCF7 [5]): 27 nM | IC50 [6]: 8 nM | IC50 [7]: 20 nM | IC50 (U-251): 24 nM | IC50 [8]: 84 nM | IC50 [9]: 16 nM | Ratio IC50 (A2780): 4.2 | Ratio IC50 (A2780cisR): 0.7 | Ratio IC50 (MCF7 [10]): 1.6 | Ratio IC50 (HCT-8): 9.5 | Activity (HepG2 [11]): 23.9% | Activity (HepG2 [12]): 19.5% | Activity (HepG2 [13]): 37.4% | Activity (HepG2 [14]): 37.6% | viability at 0.05 µM (HepG2 [15]): 88.8% | Activity (HepG2 [16]): 2.21% | Activity (HepG2 [17]): 4.28% | Activity (HepG2 [18]): 9.65% | viability at 0.2 µM (HepG2 [19]): 63.1% | Activity (HepG2 [20]): 11.45% | Activity (HepG2 [21]): 23.46% | viability at 0.05 µM (HepG2 [22]): 66.1% | viability at 0.1 µM (HepG2 [23]): 48.8% | Activity (HepG2 [24]): 16.34% | AUC (Rattus norvegicus): 2040 ng·h/mL | IC50 (HUVEC): 450 nM
